Source: ChEMBL document CHEMBL1138684, “Determinants of retinoid X receptor transcriptional antagonism” (J Med Chem, 2004)

Assays:
[1] = molecular target: T1, Retinoic acid receptor RXR-alpha (Homo sapiens, UniProt P19793); assay: Inhibition of [3H]9-cis-retinoic acid binding to human retinoid X receptor alpha ligand-binding domain expressed in Escherichia coli
T1 sequence (P19793 whole entry): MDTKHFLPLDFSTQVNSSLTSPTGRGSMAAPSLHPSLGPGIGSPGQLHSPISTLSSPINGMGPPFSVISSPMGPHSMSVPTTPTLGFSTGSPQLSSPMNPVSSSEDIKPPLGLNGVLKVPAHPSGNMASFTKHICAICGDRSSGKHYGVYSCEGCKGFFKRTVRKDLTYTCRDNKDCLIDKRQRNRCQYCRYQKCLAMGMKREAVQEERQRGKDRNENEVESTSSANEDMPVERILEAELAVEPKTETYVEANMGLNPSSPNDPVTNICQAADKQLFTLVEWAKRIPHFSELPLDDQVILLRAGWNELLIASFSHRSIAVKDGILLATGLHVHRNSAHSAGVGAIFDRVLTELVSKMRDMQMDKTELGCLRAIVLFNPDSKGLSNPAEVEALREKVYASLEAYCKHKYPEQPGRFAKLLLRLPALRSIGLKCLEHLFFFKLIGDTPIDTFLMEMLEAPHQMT

[2] = molecular target: T2, Retinoic acid receptor gamma (Homo sapiens) (UniProt P13631); assay: Antagonism of retinoic acid receptor gamma activity induced by retinoic acid at 10e-6 M; format: functional
T2 sequence (whole entry): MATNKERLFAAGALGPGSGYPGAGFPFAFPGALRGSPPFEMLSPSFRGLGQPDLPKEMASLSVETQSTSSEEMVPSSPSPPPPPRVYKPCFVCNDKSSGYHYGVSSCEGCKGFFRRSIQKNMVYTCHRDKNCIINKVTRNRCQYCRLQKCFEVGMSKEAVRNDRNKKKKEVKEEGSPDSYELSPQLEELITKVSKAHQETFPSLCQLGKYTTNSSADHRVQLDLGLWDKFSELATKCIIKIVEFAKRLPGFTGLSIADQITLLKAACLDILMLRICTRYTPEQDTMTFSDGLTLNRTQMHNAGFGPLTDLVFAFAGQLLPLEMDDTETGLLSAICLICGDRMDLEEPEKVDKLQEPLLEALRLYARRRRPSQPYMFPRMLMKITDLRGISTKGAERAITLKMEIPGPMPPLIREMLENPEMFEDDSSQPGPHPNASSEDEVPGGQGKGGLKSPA
In short: (§1)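 CV-1 cells kept in DMEM with 10% FCS and seeded 16-24 h before calcium precipitation cotransfection: RARα, β or γ vector (100 µg) with (TREpal)2-tk-CAT or CRBP-I-tk-CAT reporter (200 µg), plus β-gal vector. At 20 h, medium switched to 5% charcoal-stripped FCS. Cells got 1 × 10^-7 M trans-RA ± test agent for 24 h. CAT normalized to β-gal, as % of trans-RA alone.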

[3] = molecular target: T3, Retinoic acid receptor beta (Homo sapiens) (UniProt P10826); assay: Antagonism of retinoic acid receptor beta activity induced by retinoic acid at 10e-6 M; format: functional; in short: as §1
T3 sequence (whole entry): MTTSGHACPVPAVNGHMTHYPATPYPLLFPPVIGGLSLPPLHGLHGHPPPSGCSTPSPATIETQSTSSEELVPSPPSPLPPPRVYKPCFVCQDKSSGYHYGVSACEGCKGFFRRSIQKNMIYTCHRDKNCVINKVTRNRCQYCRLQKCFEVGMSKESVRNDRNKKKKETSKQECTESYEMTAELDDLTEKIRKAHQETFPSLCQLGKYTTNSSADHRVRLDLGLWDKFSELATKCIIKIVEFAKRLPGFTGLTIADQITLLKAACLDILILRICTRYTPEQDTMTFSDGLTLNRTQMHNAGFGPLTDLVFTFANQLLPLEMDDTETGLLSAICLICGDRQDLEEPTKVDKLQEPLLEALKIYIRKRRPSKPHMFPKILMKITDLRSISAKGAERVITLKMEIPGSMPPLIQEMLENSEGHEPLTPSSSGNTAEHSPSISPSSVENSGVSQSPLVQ

[4] = molecular target: T4, Retinoic acid receptor RXR-alpha (Homo sapiens) (UniProt P19793); assay: Antagonism of retinoid X receptor alpha activity induced by retinoic acid […] at 10e-7 M; format: functional
T4 sequence (whole entry): T1 sequence (P19793 whole entry)
In short: (§2)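 CV-1 cells in DMEM/10% FCS, cotransfected by calcium precipitation with RXRα vector (20 µg), CRBP-II-tk-CAT reporter (200 µg) and β-gal vector. At 20 h, medium changed to 5% charcoal-stripped FCS. Cells treated 24 h with 1 × 10^-7 M 9-cis-RA ± test agent. CAT activity normalized to β-gal, expressed relative to 9-cis-RA alone as 100%.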

[5] = molecular target: T4, Retinoic acid receptor RXR-alpha (Homo sapiens); assay: Antagonism of retinoid X receptor alpha activity induced by retinoic acid […] at 10e-5 M; format: functional; in short: as §2
[6] = molecular target: T2, Retinoic acid receptor gamma (Homo sapiens); assay: Antagonism of retinoic acid receptor gamma activity induced by retinoic acid at 10e-7 M; format: functional; in short: as §1
[7] = molecular target: T3, Retinoic acid receptor beta (Homo sapiens); assay: Antagonism of retinoic acid receptor beta activity induced by retinoic acid at 10e-5 M; format: functional; in short: as §1
[8] = molecular target: T4, Retinoic acid receptor RXR-alpha (Homo sapiens); assay: Antagonism of retinoid X receptor alpha activity induced by retinoic acid […] at 10e-6 M; format: functional; in short: as §2
[9] = molecular target: T5, Retinoic acid receptor alpha (Homo sapiens) (UniProt P10276); assay: Antagonism of retinoic acid receptor alpha activity induced by retinoic acid at 10e-5 M; format: functional; in short: as §1
T5 sequence (whole entry): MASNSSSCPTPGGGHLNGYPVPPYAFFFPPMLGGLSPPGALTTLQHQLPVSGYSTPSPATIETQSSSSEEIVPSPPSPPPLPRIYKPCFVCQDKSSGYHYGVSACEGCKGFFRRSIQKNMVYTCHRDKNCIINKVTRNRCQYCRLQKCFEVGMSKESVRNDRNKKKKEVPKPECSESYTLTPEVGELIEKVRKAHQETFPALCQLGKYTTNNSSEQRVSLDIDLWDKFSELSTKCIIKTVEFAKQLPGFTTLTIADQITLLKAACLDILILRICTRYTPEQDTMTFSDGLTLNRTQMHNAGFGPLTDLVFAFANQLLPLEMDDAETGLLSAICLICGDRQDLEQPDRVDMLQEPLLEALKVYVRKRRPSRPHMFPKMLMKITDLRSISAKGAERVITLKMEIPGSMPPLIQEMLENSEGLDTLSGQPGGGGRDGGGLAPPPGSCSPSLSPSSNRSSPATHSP

[10] = molecular target: T5, Retinoic acid receptor alpha (Homo sapiens); assay: Antagonism of retinoic acid receptor alpha activity induced by retinoic acid at 10e-7 M; format: functional; in short: as §1
[11] = molecular target: T3, Retinoic acid receptor beta (Homo sapiens); assay: Antagonism of retinoic acid receptor beta activity induced by retinoic acid at 10e-7 M; format: functional; in short: as §1
[12] = molecular target: T5, Retinoic acid receptor alpha (Homo sapiens); assay: Antagonism of retinoic acid receptor alpha activity induced by retinoic acid at 10e-6 M; format: functional; in short: as §1
[13] = molecular target: T2, Retinoic acid receptor gamma (Homo sapiens); assay: Antagonism of retinoic acid receptor gamma activity induced by retinoic acid at 10e-5 M; format: functional; in short: as §1

Compound: CCCOc1cc2c(cc1C(=C1CC1)c1ccc(C(=O)O)cn1)C(C)(C)CCC2(C)C
- IC50 [1]: 6 nM

Compound: CCCCc1cc2c(cc1C(=C1CC1)c1ccc(C(=O)O)cc1)C(C)(C)CCC2(C)C
- Relative activation [2]: 99%
- Relative activation [3]: 88%
- Relative activation [4]: 115%
- Relative activation [5]: 48%
- IC50 [1]: 500 nM
- Relative activation [6]: 95%
- Relative activation [7]: 65%
- Relative activation [8]: 88%
- Relative activation [9]: 22%
- Relative activation [10]: 82%
- Relative activation [11]: 98%
- Relative activation [12]: 45%
- Relative activation [13]: 91%

Compound: C=C(c1ccc(C(=O)O)cc1)c1cc2c(cc1CCCC)C(C)(C)CCC2(C)C
- Relative activation [2]: 94%
- Relative activation [3]: 102%
- Relative activation [4]: 114%
- Relative activation [5]: 150%
- Relative activation [6]: 89%
- Relative activation [7]: 84%
- Relative activation [8]: 130%
- Relative activation [9]: 20%
- Relative activation [10]: 75%
- Relative activation [11]: 94%
- Relative activation [12]: 30%
- Relative activation [13]: 110%

Compound: CCCCOc1cc2c(cc1C(=C1CC1)c1ccc(C(=O)O)cn1)C(C)(C)CCC2(C)C
- IC50 [1]: 10 nM

Compound: CCCCOc1cc2c(cc1C(=C1CC1)c1ccc(C(=O)O)cc1)C(C)(C)CCC2(C)C
- IC50 [1]: 270 nM

Compound: CCCOc1cc2c(cc1C(=C1CC1)c1ccc(C(=O)O)cc1)C(C)(C)CCC2(C)C
- IC50 [1]: 120 nM

Compound: Cc1cc2c(cc1C(=C1CC1)c1ccc(C(=O)O)cc1)C(C)(C)CCC2(C)C
- IC50 [1]: 21 nM
